# Only a selection was taken, and hits are over-represented in it overall.
# A1 apoptosis 2: A1 inhibitors via caspase activation, primary screen, cell-based, luminescence, HTS, two replicates | caspase activation, % (concentration not given with the values) | MEF A1-2A-BIM cells, caspase-Glo luminescence, 3 h; percent of clofoctol response, DMSO zero | 24,000 tested, under 10 active | AID 2465, 2010; in the data active = caspase activation above about 5.9%; inconclusive = no clear call, values can overlap the other calls; inactive = below about 2.2%
#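 Material: A1-2A-BIM-expressing MEF cells. Buffer or medium: RPMI-1640 plus 10% FBS. Incubation: cells settled overnight, compound exposure 3 h at 37 °C, 5% CO2. Signal: Caspase-Glo 3/7 luminescence, 1 h at room temperature.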
# T cruzi HTS: inhibitors of intracellular Trypanosoma cruzi, primary screen, cell-based, plate reader, single point, set 2; intracellular Trypanosoma cruzi in host cells; activity score (inhibition), % at 5.01 µM; 22,000 compounds, 4.9% hits; in the data active = activity score above about 55%; inconclusive = no clear call, values can overlap the other calls;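 also: parasites and compound incubated about four days before reading; 0% = median of neutral control wells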
# INS-1E rescue: protection of INS-1E cells from cytokine death, primary screen, ATP luminescence, single point; INS-1E cytokine-induced death, 48 h; normalised: neutral wells 0, positive control 100; protection from cytokine-induced ATP loss, % at 10 µM; 20,000 compounds, 0.1% hits; AID 488910, 2010;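 active = mean replicate protection from cytokine-induced ATP loss at least 50% and at least 75% of replicates each reaching 50%; inconclusive = meets only one of the two criteria, mean or replicate share; inactive = fails both the mean and replicate share criteria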
#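 Assay system: INS-1E rat insulinoma cells. Amount: 8000 cells per well. Medium: phenol-red-free RPMI with 5% fetal bovine serum. Reagent: IL-1β, TNF-α and IFN-γ cytokine mix. Doses: one compound concentration, pin transfer. Schedule: 48 h co-treatment, 10 min post-lysis read. Detection: CellTiter-Glo luminescence measuring cellular ATP.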
# An asterisk follows results filed as active; ? = inconclusive; nt = not tested or not shown.
SMILES,A1 apoptosis 2,T cruzi HTS,INS-1E rescue
COc1ccc(NC(=O)Nc2cccc3c2O[C@@H](CN(C)S(=O)(=O)c2cccs2)[C@@H](C)CN([C@H](C)CO)C3=O)cc1,0,11,9
C[C@@H]1CN([C@H](C)CO)C(=O)Cc2cc(NC(=O)Cc3cn(C)c4ccccc34)ccc2O[C@H]1CN(C)CC1CCCCC1,0,60*,-1
C[C@@H]1CN([C@H](C)CO)C(=O)Cc2cc(NC(=O)c3ccncc3)ccc2O[C@H]1CN(C)Cc1ccc(C(F)(F)F)cc1,0,19,5
Cc1ccc(S(=O)(=O)Nc2ccc3c(c2)C(=O)N([C@@H](C)CO)C[C@H](C)[C@@H](CN(C)Cc2ccc(Cl)c(Cl)c2)O3)cc1,nt,32,0
C[C@H]1CN([C@@H](C)CO)C(=O)c2cccc(NC(=O)Nc3ccc(F)cc3)c2O[C@H]1CN(C)Cc1ccc(Cl)c(Cl)c1,nt,-33,-12
C[C@@H]1CCCCO[C@@H](CN(C)Cc2ccc(C(F)(F)F)cc2)[C@H](C)CN([C@@H](C)CO)C(=O)c2cc(NC(=O)Cc3ccccc3)ccc2O1,-1,nt,nt
C[C@H]1CN([C@@H](C)CO)C(=O)c2cccc(NC(=O)Nc3ccc4c(c3)OCO4)c2O[C@@H]1CN(C)Cc1ccc(C(=O)Nc2ccccc2N)cc1,-1,68*,10
C[C@@H]1CN([C@@H](C)CO)C(=O)CCCn2nncc2CO[C@H]1CN(C)S(=O)(=O)c1ccc(Oc2ccccc2)cc1,0,8,nt
C[C@@H]1CN([C@H](C)CO)C(=O)c2cccc(NC(=O)c3ccncc3)c2O[C@@H]1CN(C)Cc1ccccc1,2,-12,0
C[C@@H]1CN([C@H](C)CO)C(=O)Cc2cc(NS(=O)(=O)c3cccs3)ccc2O[C@@H]1CN(C)S(=O)(=O)c1ccc(Cl)cc1,-1,72*,4
C[C@H]1CN([C@@H](C)CO)C(=O)c2cc(NS(=O)(=O)c3cccs3)ccc2O[C@H]1CN(C)Cc1ccc(C(=O)Nc2ccccc2N)cc1,nt,35,-8
C[C@@H]1CCCCO[C@@H](CN(C)S(C)(=O)=O)[C@H](C)CN([C@@H](C)CO)C(=O)c2cc(NC(=O)Nc3ccc(F)cc3)ccc2O1,-1,nt,nt
Cc1noc(C)c1NC(=O)Nc1ccc2c(c1)CC(=O)N([C@@H](C)CO)C[C@H](C)[C@@H](CN(C)S(=O)(=O)c1ccccc1)O2,0,-15,-1
COc1ccc(CN(C)C[C@H]2Oc3ccc(NS(=O)(=O)c4ccc(C)cc4)cc3CC(=O)N([C@@H](C)CO)C[C@@H]2C)cc1,1,56*,1
Cc1noc(C)c1S(=O)(=O)Nc1ccc2c(c1)CC(=O)N([C@@H](C)CO)C[C@@H](C)[C@H](CN(C)Cc1ccccc1)O2,-1,nt,nt
C[C@H]1CN([C@@H](C)CO)C(=O)c2cccc(NC(=O)c3cnccn3)c2O[C@@H]1CN(C)Cc1ccc(-c2ccccc2)cc1,-1,19,-18
C[C@H](CO)N1C[C@H](C)[C@H](CN(C)C(=O)Nc2cccc3ccccc23)Oc2ncc(-c3cccc(C(F)(F)F)c3)cc2C1=O,nt,62*,nt
C[C@@H]1CN([C@H](C)CO)C(=O)Cc2cc(NC(=O)Nc3ccc(C(F)(F)F)cc3)ccc2O[C@@H]1CN(C)Cc1ccccc1,nt,69*,-32
C[C@H]1CN([C@@H](C)CO)C(=O)Cc2cc(NC(=O)Nc3ccc(F)cc3)ccc2O[C@H]1CN(C)Cc1ccc(C(=O)Nc2ccccc2N)cc1,-1,56*,-6
C[C@@H]1CN([C@@H](C)CO)C(=O)Cc2cc(NC(=O)Nc3ccc4c(c3)OCO4)ccc2O[C@@H]1CN(C)Cc1ccc(Cl)c(Cl)c1,nt,47,-40
C[C@H]1CN([C@@H](C)CO)C(=O)c2cccc(NC(=O)Nc3ccc(C(F)(F)F)cc3)c2O[C@H]1CN(C)C(=O)Nc1ccccc1,0,13,-84
C[C@@H]1CN([C@@H](C)CO)C(=O)c2cccc(NC(=O)c3ccncc3)c2O[C@H]1CN(C)Cc1ccc(C(F)(F)F)cc1,0,77*,4
Cc1ccc(S(=O)(=O)Nc2ccc3c(c2)CC(=O)N([C@H](C)CO)C[C@H](C)[C@H](CN(C)Cc2ccc(Cl)c(Cl)c2)O3)cc1,0,21,-4
Cc1ccc(S(=O)(=O)N(C)C[C@H]2Oc3c(NC(=O)Nc4ccc(C(F)(F)F)cc4)cccc3C(=O)N([C@@H](C)CO)C[C@H]2C)cc1,-1,79*,-107
C[C@@H]1CN([C@H](C)CO)C(=O)Cc2cc(NC(=O)Nc3cccc4ccccc34)ccc2O[C@@H]1CN(C)CC1CCCCC1,-1,50,0
SMILES,A1 apoptosis 2,T cruzi HTS,INS-1E rescue
COc1ccc(S(=O)(=O)N(C)C[C@@H]2Oc3c(NC(=O)Nc4ccc(C(F)(F)F)cc4)cccc3C(=O)N([C@H](C)CO)C[C@@H]2C)cc1,nt,74*,-101
Cc1ccc(S(=O)(=O)Nc2cccc3c2O[C@@H](CN(C)Cc2ccc(C(F)(F)F)cc2)[C@H](C)CN([C@H](C)CO)C3=O)cc1,0,29,-13
Cc1ccc(S(=O)(=O)N(C)C[C@H]2OCCCC[C@@H](C)Oc3ccc(NC(=O)Nc4ccccc4)cc3C(=O)N([C@H](C)CO)C[C@H]2C)cc1,0,nt,nt
C[C@@H]1CN([C@H](C)CO)C(=O)Cc2cc(NC(=O)Cc3cn(C)c4ccccc34)ccc2O[C@@H]1CN(C)Cc1ccc(C(=O)O)cc1,0,-5,2
C[C@@H]1CN([C@@H](C)CO)C(=O)Cc2cc(NS(=O)(=O)c3ccc(F)cc3)ccc2O[C@@H]1CN(C)Cc1ccc(-c2ccccc2)cc1,-1,63*,-22
CNC[C@@H]1OCCCC[C@H](C)Oc2ccc(NC(=O)Nc3ccc(C(F)(F)F)cc3)cc2C(=O)N([C@H](C)CO)C[C@H]1C,-1,nt,nt
CC(C)NC(=O)Nc1ccc2c(c1)C(=O)N([C@@H](C)CO)C[C@@H](C)[C@@H](CN(C)C(=O)Nc1ccccc1)O2,nt,8,2
C[C@@H]1CN([C@@H](C)CO)C(=O)Cc2cc(NC(=O)CCC(F)(F)F)ccc2O[C@H]1CN(C)Cc1ccc(Oc2ccccc2)cc1,0,nt,nt
Cc1noc(C)c1NC(=O)N(C)C[C@H]1Oc2c(NC(=O)Nc3ccccc3)cccc2C(=O)N([C@@H](C)CO)C[C@H]1C,nt,-7,9
C[C@H]1CN([C@@H](C)CO)C(=O)c2cccc(NC(=O)Nc3ccc4c(c3)OCO4)c2O[C@@H]1CN(C)CC1CC1,0,4,-11
COc1ccc(S(=O)(=O)N(C)C[C@@H]2Oc3ccc(NC(=O)Cc4ccccc4)cc3CC(=O)N([C@H](C)CO)C[C@@H]2C)cc1,0,17,7
C[C@@H]1CN([C@H](C)CO)C(=O)Cc2cc(N(C)C)ccc2O[C@@H]1CN(C)Cc1ccc(Oc2ccccc2)cc1,-2,40,-51
C[C@H]1CN([C@@H](C)CO)C(=O)Cc2cc(NC(=O)Nc3ccc(C(F)(F)F)cc3)ccc2O[C@H]1CN(C)Cc1ccc(C(F)(F)F)cc1,nt,82*,-90
